Reference: article PMC4002067 (Journal of Medicinal Chemistry, 2014)

What was measured:
[1] = drawback stated in the introduction; cited from earlier work
[2] = molecular target: T1, SIRT1 (Homo sapiens, UniProt Q96EB6); assay: Saturation transfer difference; assay type: binding; conditions: 1.5 μM SIRT1, 200 μM compound, naphthalene numbering
T1 sequence (Q96EB6 1-747): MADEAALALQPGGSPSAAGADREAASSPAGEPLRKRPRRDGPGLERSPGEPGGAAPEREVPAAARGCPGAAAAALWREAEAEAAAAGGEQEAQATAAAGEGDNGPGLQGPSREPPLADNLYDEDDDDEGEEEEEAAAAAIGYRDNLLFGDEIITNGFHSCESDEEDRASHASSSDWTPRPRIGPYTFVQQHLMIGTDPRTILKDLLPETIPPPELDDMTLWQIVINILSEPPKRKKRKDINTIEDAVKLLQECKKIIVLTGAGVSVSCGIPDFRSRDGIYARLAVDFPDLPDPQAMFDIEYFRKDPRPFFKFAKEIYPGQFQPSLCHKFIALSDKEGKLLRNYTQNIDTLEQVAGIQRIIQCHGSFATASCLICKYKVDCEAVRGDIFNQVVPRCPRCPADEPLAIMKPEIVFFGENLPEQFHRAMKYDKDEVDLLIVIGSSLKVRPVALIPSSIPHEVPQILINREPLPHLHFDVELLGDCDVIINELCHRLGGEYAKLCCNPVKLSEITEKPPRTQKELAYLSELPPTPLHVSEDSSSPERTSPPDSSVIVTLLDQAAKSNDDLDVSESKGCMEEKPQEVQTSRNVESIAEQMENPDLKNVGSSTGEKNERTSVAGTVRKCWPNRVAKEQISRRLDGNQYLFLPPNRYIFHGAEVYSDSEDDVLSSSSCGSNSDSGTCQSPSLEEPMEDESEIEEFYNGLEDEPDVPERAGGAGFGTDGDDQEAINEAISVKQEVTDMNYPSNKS

[3] = molecular target: T1, SIRT1; assay: SIRT-Glo enzyme inhibition assay, SIRT1; assay type: biochemical; conditions: for selectivity for SIRT1 (over SIRT2): from IC50 values
[4] = system: lymphoma and epithelial cancer cell lines; assay: Cytotoxicity across lymphoma and epithelial cancer cell lines; assay type: cell-based; conditions: 72 h, read-out: cytotoxicity IC50 range
How it was run: (§1)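 Cells grown under standard conditions and treated in 96-well format with test compound in DMSO (final DMSO 0.25%) or DMSO control for 72 h. Viability was read as luminescence with CellTiterGlo. Assays were run in triplicate, and values are averages of two independent experiments.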

[5] = Cytotoxicity in nontransformed B-cell lines; assay type: cell-based; conditions: human, nontransformed EBV-immortalized B-cell lines B1 and B2
How it was run: as §1

[6] = system: SIRT2-mediated deacetylation of α-tubulin in NCI-H460 cells; assay: α-tubulin acetylation by Western blot; assay type: cell-based, human; conditions: 4 h treatment
[7] = molecular target: T2, SIRT2 (Homo sapiens, UniProt Q8IXJ6); assay: SIRT-Glo enzyme inhibition assay, SIRT2; assay type: biochemical; conditions: 50 μM compound
T2 sequence (Q8IXJ6 1-389): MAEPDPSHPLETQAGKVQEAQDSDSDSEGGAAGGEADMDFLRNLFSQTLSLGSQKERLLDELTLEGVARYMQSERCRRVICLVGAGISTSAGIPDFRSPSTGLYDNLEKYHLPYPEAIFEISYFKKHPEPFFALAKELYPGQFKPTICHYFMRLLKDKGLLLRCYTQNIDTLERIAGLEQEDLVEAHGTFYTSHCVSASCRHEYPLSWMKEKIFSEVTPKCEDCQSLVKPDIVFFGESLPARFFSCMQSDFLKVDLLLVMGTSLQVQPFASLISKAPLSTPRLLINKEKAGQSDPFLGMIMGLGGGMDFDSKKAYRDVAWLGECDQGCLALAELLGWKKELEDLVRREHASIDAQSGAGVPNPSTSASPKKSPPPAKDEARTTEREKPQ

[8] = molecular target: T3, SIRT3 (Homo sapiens, UniProt Q9NTG7); assay: SIRT-Glo enzyme inhibition assay, SIRT3; assay type: biochemical; conditions: 50 μM compound
T3 sequence (Q9NTG7 1-399): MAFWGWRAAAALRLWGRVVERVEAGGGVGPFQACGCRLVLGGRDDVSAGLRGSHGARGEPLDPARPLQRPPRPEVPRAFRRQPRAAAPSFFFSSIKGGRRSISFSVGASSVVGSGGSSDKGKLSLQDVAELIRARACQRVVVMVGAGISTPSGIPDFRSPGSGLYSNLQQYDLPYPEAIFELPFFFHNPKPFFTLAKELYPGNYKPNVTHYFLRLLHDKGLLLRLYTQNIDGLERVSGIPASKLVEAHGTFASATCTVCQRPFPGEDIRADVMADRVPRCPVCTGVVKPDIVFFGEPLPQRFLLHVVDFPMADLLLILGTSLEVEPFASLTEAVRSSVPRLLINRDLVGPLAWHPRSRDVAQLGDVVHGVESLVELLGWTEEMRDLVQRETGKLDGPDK

Compound: O=c1[nH]c(=S)[nH]c(-c2ccccc2)c1Cc1c(O)ccc2ccccc12 [compound 1, 5-[(2-hydroxy-1-naphthyl)methyl]-6-phenyl-2-thioxo-2,3-dihydro-4(1H)-pyrimidinone]
- solubility [1]: poor solubility

Compound: Cc1ccc(-c2[nH][nH]c(=O)c2Cc2c(O)ccc3nc(Cl)ccc23)cc1 [compound 20, 4-[(2-Chloro-6-hydroxyquinolin-5-yl)methyl]-5-(4-methylphenyl)-2,3-dihydro-1H-pyrazol-3-one]
- relative STD signal intensity, C-7 proton [2]: 100%

Compound: Cc1ccc(-c2[nH]oc(=O)c2Cc2c(O)ccc3cc(Br)ccc23)cc1 [compound 24, 4-[(6-Bromo-2-hydroxynaphthalen-1-yl)methyl]-3-(4-methylphenyl)-2,5-dihydro-1,2-oxazol-5-one]
- selectivity for SIRT1 (over SIRT2) [3]: 7.8 fold
- IC50 [4]: 3 to 7 µM
- IC50 at 72 h [5]: 22 to 28 µM
- α-tubulin acetylation [6]: rapid and robust dose-dependent increase in α-tubulin acetylation

Compound: CC(C)c1ccc(-c2[nH][nH]c(=O)c2Cc2c(O)ccc3nc(Cl)ccc23)cc1 [compound 23, 4-[(2-Chloro-6-hydroxyquinolin-5-yl)methyl]-5-[4-(propan-2-yl)phenyl]-2,3-dihydro-1H-pyrazol-3-one]
- selectivity for SIRT1 (over SIRT2) [3]: > 3 fold

Compound: 4-[(2-Chloro-6-hydroxy-4-methylquinolin-5-yl)methyl]-5-(4-methylphenyl)-2,3-dihydro-1H-pyrazol-3-one [compound 22]
- SIRT1 (% inh) ([3]; 50 μM compound): 27%
- SIRT2 (% inh) [7]: 24%
- SIRT3 (% inh) [8]: 32%

Compound: Cc1ccc(-c2[nH][nH]c(=O)c2Cc2c(O)ccc3cc(Br)ccc23)cc1 [compound 14, 4-[(6-Bromo-2-hydroxynaphthalen-1-yl)methyl]-5-(4-methylphenyl)-2,3-dihydro-1H-pyrazol-3-one]
- selectivity for SIRT1 (over SIRT2) [3]: greater than 5 fold
